Measured values taken from PubChem BioAssay.
Inconclusive results are not listed.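 How the source made its calls, unless noted: active means inhibition over a set limit, the all-compound mean plus 3 SD, in both replicate runs; inconclusive means over that limit in just one replicate run; inactive means at or under that limit in both runs.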

Tests used:
[1] = OD615 S. cerevisiae growth inhibition, permissive medium, pilot counter-assay, permissive growth control for S. cerevisiae lifespan shortening project (AID 705;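 active means growth inhibition above 25% in both replicates, a cutoff set 3 SD above the mean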); conditions: OD615, 24 h, at 10 µM, stronger effect = higher value
Outline: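 System: Engineered DeaD yeast | Buffer or medium: SC raffinose/galactose permissive medium | Doses: 10 µM single dose, 0.25% DMSO | Times: 24 h exposure, 30 °C | Measured by: OD615 turbidity read | Read-out: Yeast growth inhibition indicated by reduced 24 h OD615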

[2] = Restrictive medium S. cerevisiae growth inhibition, OD615, pilot screen of yeast lifespan reduction project, restrictive growth control (AID 706;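 active means growth inhibition above a set limit, 3 SD over mean compound inhibition, in both replicates, cut at about 43% in these data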;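 further: modified DeaD lifespan yeast strain shifted to restrictive glucose medium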); conditions: OD615, 48 h, at 10 µM, stronger effect = higher value
Outline: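 Assay system: engineered S. cerevisiae DeaD strain; Buffer or medium: CSMM-D glucose medium; Dosing: 10 µM compound, 0.25% DMSO; Times: cell pre-growth 4 h, compound exposure 48 h, 30 °C; Detection: absorbance (optical density) measured at 615 nm.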

[3] = viability gain of MRP-1-high H69AR cells under doxorubicin, pilot screen, MRP-1 activator project, CellTiter-Glo, duplicate (AID 807;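 active means viability increase at or above a cutoff of the median across tested compounds plus 3 SD, cut at about 8.5% in these data, passing the limit was not always enough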;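 further: compound pretreatment 18-22 h then 72 h combined with doxorubicin; 0% = doxorubicin alone and 100% = vehicle without doxorubicin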); conditions: H69AR viability with doxorubicin, CellTiter-Glo luminescence; at 10 µM; stronger effect = higher value
[4] = growth suppression of beta-catenin knockout HCT116, pilot screen, human colon tumor cells (AID 823;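 active means cell viability at or below a set limit in both duplicate runs, the limit being the all-compound median minus 4 SD, cut at about 23% in these data, passing the limit was not always enough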;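 further: 0% = wells killed by 20 µM Hyamine and 100% = untreated DMSO cell wells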); conditions: CellTiter-Glo, 60 h, at 10 µM, stronger effect = lower value
[5] = growth suppression of PTEN-deleted HCT116, pilot screen, cell-based, HCT116 clonal line, CellTiter-Glo (AID 824;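 active means viability at or below 27.92% in each of two runs, the all-compound median minus 4 SD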;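 further: 0% = 20 µM Hyamine control and 100% = vehicle cell control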); conditions: 60 h, at 10 µM, stronger effect = lower value
[6] = inhibitors of the yeast RAM network, pilot screen, dse1pr::URA3 reporter, 5-FOA selection (AID 869);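 further: 0% = DMSO wells with no growth and 100% = 10 µM 1-NA-PP1 with full growth; RAM network block rescues cells from 5-FOA so hits raise OD615 growth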; conditions: S. cerevisiae dse1pr::URA3 5-FOA growth, OD615, 2 d; at 10 µM; stronger effect = higher value; strain carries analog-sensitive mutant Cbk1 kinase
[7] = RAM signaling pathway blockade in yeast – S. cerevisiae, Pdr1DBD-CYC8 efflux-inhibited sensitized strain, primary screen (AID 1298;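 active means RAM network inhibition above 8.4% in each of two replicates, 3 SD over the compound average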;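 further: 0% = DMSO untreated cells without growth and 100% = 10 µM 1-NA-PP1 full growth; higher means more yeast growth rescued from 5-FOA killing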); conditions: S. cerevisiae cbk1-as DSE1-URA3 strain, 5-FOA growth OD615, 2 d; at 50 µM; stronger effect = higher value

O=C(NCc1ccc2c(c1)OCO2)c1ccc(NC(=O)C2CCCO2)cc1 (stereo not drawn)
inactive: growth inhibition [1] -11% | growth inhibition [2] -20.2% | viability increase [3] -2.17% | viability [4] 102% | viability [5] 103% | inhibition [6] 3.76% | RAM network inhibition [7] 4.81%

O=C(NCCn1ccc2ccccc21)c1ccc(S(=O)(=O)N2CCCCC2)cc1
inactive: growth inhibition [1] -12.5% | growth inhibition [2] -22.4% | viability increase [3] -5.02% | viability [4] 79.6% | viability [5] 71.1% | inhibition [6] 0.45% | RAM network inhibition [7] 4.77%

COC(=O)c1cc2c(s1)-c1ccccc1OC2
inactive: growth inhibition [1] -11.1% | growth inhibition [2] 4.14% | viability increase [3] -4.57% | viability [4] 101% | viability [5] 95.7% | inhibition [6] 1.39% | RAM network inhibition [7] 3.14%

O=S(=O)(c1ccc(Br)cc1)N1CCn2c(nc3ccccc32)C1
inactive: growth inhibition [1] -6.87% | growth inhibition [2] -3.65% | viability increase [3] -2.52% | viability [4] 101% | viability [5] 97.5% | inhibition [6] 2.46% | RAM network inhibition [7] 6.31%

O=C(O)CCCC(=O)NCCCc1ccccc1
inactive: growth inhibition [1] -6.08% | growth inhibition [2] 3.99% | viability increase [3] -2.85% | viability [4] 98.5% | viability [5] 89.8% | inhibition [6] 1.02% | RAM network inhibition [7] 2.45%

NC(=O)C1CCN(c2ncnc3c2c(-c2ccccc2)cn3-c2ccccc2)CC1
inactive: growth inhibition [1] -2.17% | growth inhibition [2] 8.02% | viability increase [3] -4.62% | viability [4] 81.3% | viability [5] 81.9% | inhibition [6] -0.35% | RAM network inhibition [7] 3.9%

COc1cccc(C(=O)Nc2nnc(-c3ccc(F)cc3)o2)c1
inactive: growth inhibition [1] -12.2% | growth inhibition [2] -0.875% | viability increase [3] -3.38% | viability [4] 29% | viability [5] 32% | inhibition [6] 0.4% | RAM network inhibition [7] 0.21%

CCCCc1ccc(Nc2ncnc3nc[nH]c23)cc1
inactive: growth inhibition [1] -6.71% | growth inhibition [2] 22.7% | viability increase [3] 2.8% | viability [4] 106% | viability [5] 94% | inhibition [6] -0.1% | RAM network inhibition [7] 1.66%

CC(C)c1ccc(NC(=O)c2cnn(-c3ccccc3)c2NC(=O)c2ccco2)cc1
inactive: growth inhibition [1] -2.46% | growth inhibition [2] 0.43% | viability increase [3] -4.1% | viability [4] 89.7% | viability [5] 85.6% | inhibition [6] 1.9% | RAM network inhibition [7] 5.45%

CCc1nc(C)cn1S(=O)(=O)c1cc(C)c(OC)cc1C
inactive: growth inhibition [1] -0.385% | growth inhibition [2] 0.98% | viability increase [3] 0.56% | viability [4] 102% | viability [5] 103% | inhibition [6] 1.69% | RAM network inhibition [7] 12.1%

CCCc1nnc(NC(=O)CC(=O)OCC)s1
inactive: growth inhibition [1] 6.47% | growth inhibition [2] -8.03% | viability increase [3] -1.07% | viability [4] 97% | viability [5] 93.1% | inhibition [6] 0.96% | RAM network inhibition [7] -0.11%

Cc1cc(C)n(/N=C/c2cccc(O)c2)c(=O)c1C(N)=O
inactive: growth inhibition [1] -22.8% | growth inhibition [2] -22.5% | viability increase [3] 1.95% | viability [4] 99.7% | viability [5] 100% | inhibition [6] 0.485% | RAM network inhibition [7] 4.4%

COc1ccc(C2C3=C(Nc4ncnn42)c2ccccc2CCC3)cc1 (stereo not drawn)
inactive: growth inhibition [1] -12.5% | growth inhibition [2] -17.7% | viability increase [3] -1.45% | viability [4] 91.7% | viability [5] 89.1% | inhibition [6] 1.9% | RAM network inhibition [7] 3.32%

Cn1c(Cn2c(=O)sc3ccccc32)nnc1SCC(=O)NC1CCCC1
inactive: growth inhibition [1] -9.37% | growth inhibition [2] -5.96% | viability increase [3] -1.04% | viability [4] 102% | viability [5] 103% | inhibition [6] 0% | RAM network inhibition [7] 3.56%

CCN(CCNS(=O)(=O)c1ccc2c(c1)oc(=O)n2C)c1ccccc1
inactive: growth inhibition [1] -5.19% | growth inhibition [2] -5.92% | viability increase [3] -1.13% | viability [4] 108% | viability [5] 105% | inhibition [6] 4.3% | RAM network inhibition [7] 1.2%

COc1cc(NS(=O)(=O)c2ccc3c(c2)oc(=O)n3C)cc(OC)c1OC
inactive: growth inhibition [1] -3.74% | growth inhibition [2] 0.425% | viability increase [3] -4.97% | viability [4] 41.9% | viability [5] 35.5% | inhibition [6] -0.355% | RAM network inhibition [7] 2.41%

O=C(Nc1cccc(C(F)(F)F)c1)c1cnc2n(c1=O)CCS2
inactive: growth inhibition [1] -9.46% | growth inhibition [2] 5.56% | viability increase [3] 0.63% | viability [4] 108% | viability [5] 95.2% | inhibition [6] 2.6% | RAM network inhibition [7] 5.71%

Cn1c(=O)oc2cc(S(=O)(=O)N3CCCC(C(=O)N4CCn5c4nc4ccccc45)C3)ccc21 (stereo not drawn)
inactive: growth inhibition [1] -8.03% | growth inhibition [2] -7.74% | viability increase [3] -1.54% | viability [4] 77.7% | viability [5] 76.2% | inhibition [6] 0.695% | RAM network inhibition [7] 1.49%

CC(=O)c1ccc(-n2nncc2C(C)(C)C)cc1
inactive: growth inhibition [1] -3.02% | growth inhibition [2] -2.67% | viability increase [3] -0.85% | viability [4] 98.6% | viability [5] 99.5% | inhibition [6] 1.47% | RAM network inhibition [7] 0.78%

COc1ccc(-c2nc3cnccn3c2Nc2ccc3c(c2)OCO3)cc1
inactive: growth inhibition [1] -10.7% | growth inhibition [2] 3.96% | viability increase [3] -6.6% | viability [4] 70.9% | viability [5] 62.8% | inhibition [6] -0.105% | RAM network inhibition [7] 0.16%

CC(=O)NCc1nc2ccccc2n1Cc1ccccc1F
inactive: growth inhibition [1] -7.66% | growth inhibition [2] -15.8% | viability increase [3] -0.31% | viability [4] 108% | viability [5] 104% | inhibition [6] 3.39% | RAM network inhibition [7] 2.03%

CCOC(=O)CNc1c(N2CCN(c3ccccn3)CC2)c(=O)c1=O
inactive: growth inhibition [1] 2.94% | growth inhibition [2] 13.8% | viability increase [3] -1.12% | viability [4] 110% | viability [5] 102% | inhibition [6] 1.91% | RAM network inhibition [7] -0.36%

Cc1ccc(-n2c(SCC(=O)Nc3nccs3)nc3c(c2=O)SCC3)cc1
inactive: growth inhibition [1] -10.3% | growth inhibition [2] -5.16% | viability increase [3] -6.87% | viability [4] 94.2% | viability [5] 92.2% | inhibition [6] 3.41% | RAM network inhibition [7] 6.62%

COCCOC(=O)C1=C(C)NC(=O)NC1c1ccc(OC(=O)c2ccco2)c(OC)c1 (stereo not drawn)
inactive: growth inhibition [1] 7.03% | growth inhibition [2] -14.5% | viability increase [3] -2.68% | viability [4] 97.8% | viability [5] 92.7% | inhibition [6] 2.5% | RAM network inhibition [7] 4.12%
